Measured values taken from ChEMBL document CHEMBL2086366, “Chemical optimization of new ligands of the low-density lipoprotein receptor as potential vectors for central nervous system targeting” (J Med Chem, 2012).
Where a SMILES comes first, the peptide text is derived from it. Bridges are numbered along the chain shown (N, C = ends).

What was measured:
[1] = Half life in Swiss mouse plasma; type: ADME, cell-free
Outline: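 Peptide in 0.9% NaCl was spiked into freshly collected Swiss mouse blood at 2 μM nominal (n = 3) and kept at 37 °C for 0, 0.5, 1, 2, 5 and 8 h. Plasma was separated, acidified with formic acid, and protein precipitated with acetonitrile. Analysis was by LC-MS/MS (positive ESI), LLOQ 25-50 nM.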

[2] = target: Low-density lipoprotein receptor (Homo sapiens) (UniProt P01130); experiment: Displacement of S-tagged Ac-DSGL[CMPRLRGC]cDPR-NH2 from human DsRed2-fused LDLR expressed in CHO cells at 10 uM after 1 hr by FRET assay; type: cell-based
Low-density lipoprotein receptor (Homo sapiens), sequence (P01130 whole entry, the tested form may be a part): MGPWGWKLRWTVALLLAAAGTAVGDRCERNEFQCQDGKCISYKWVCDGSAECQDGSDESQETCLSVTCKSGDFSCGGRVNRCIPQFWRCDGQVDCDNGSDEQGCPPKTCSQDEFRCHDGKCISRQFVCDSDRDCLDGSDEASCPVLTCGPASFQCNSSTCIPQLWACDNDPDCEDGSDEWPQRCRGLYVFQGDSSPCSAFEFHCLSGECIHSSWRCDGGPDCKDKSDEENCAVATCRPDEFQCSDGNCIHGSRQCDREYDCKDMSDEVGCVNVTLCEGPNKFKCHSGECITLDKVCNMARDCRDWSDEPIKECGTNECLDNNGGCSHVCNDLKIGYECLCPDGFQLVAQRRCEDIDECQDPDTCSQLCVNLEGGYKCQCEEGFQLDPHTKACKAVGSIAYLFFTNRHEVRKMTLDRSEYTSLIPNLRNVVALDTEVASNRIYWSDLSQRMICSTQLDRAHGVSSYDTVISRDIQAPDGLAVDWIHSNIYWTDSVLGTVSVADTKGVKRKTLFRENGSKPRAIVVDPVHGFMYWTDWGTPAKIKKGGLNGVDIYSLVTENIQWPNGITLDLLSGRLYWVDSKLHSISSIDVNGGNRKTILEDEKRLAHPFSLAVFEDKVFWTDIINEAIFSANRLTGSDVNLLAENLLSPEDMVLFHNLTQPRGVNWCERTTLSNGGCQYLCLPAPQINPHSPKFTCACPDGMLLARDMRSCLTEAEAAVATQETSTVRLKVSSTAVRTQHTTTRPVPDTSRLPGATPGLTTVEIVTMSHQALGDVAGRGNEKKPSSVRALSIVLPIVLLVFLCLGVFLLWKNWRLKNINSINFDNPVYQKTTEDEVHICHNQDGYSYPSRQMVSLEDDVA
Outline: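 CHO cells stably expressing hLDLR-DsRed2 (Ham-F12, 5% FBS, Geneticin) at 800 000 cells/well were incubated in triplicate with S-tagged reference peptide (10 μM) plus test peptide (10 μM) in Ham-F12/1% BSA, 1 h, 37 °C. Scrambled and untagged peptide controls were included; values are means of at least three points.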

Mus musculus = experiment: Biodistribution in iv dosed dorsal spinal cord of C57-B16 mouse after 10 mins by real time biphoton microscopic analysis; type: ADME, organism-based; conditions: in vivo
Outline: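 C57-Bl6 mice (>7 weeks) anesthetized with ketamine-xylazine (100 mg/kg, 10 mg/kg), T13 laminectomy; 200 μL Rhodamine Red-X-labelled peptide (167 μM in DMSO + PBS) given iv, sometimes with 70 kDa fluorescein dextran. Two-photon imaging (840 nm excitation) of superficial dorsal spinal cord (first 100 μm) from 10 min after injection; scrambled peptide and free dye as controls.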

Compound	half-life [1] [h]	inhibition [2] [%]	Drug uptake (Mus musculus)
CSCC[C@@H]1NC(=O)[C@@H](NC(C)=O)C(C)(C)SSC[C@@H](C(N)=O)NC(=O)CNC(=O)[C@H](CCCNC(=N)N)NC(=O)[C@H](CC(C)C)NC(=O)[C@H](CCCNC(=N)N)NC(=O)[C@@H]2CCCCN2C1=O	2.99		
CSCC[C@@H]1NC(=O)[C@@H](NC(=O)[C@H](CC(C)C)NC(=O)CNC(=O)[C@H](CO)NC(=O)[C@H](CC(=O)O)NC(C)=O)CSSC[C@@H](C(=O)N[C@@H](CC(=O)O)C(=O)N2CCC[C@H]2C(=O)N[C@@H](CCCNC(=N)N)C(N)=O)NC(=O)[C@H](C)NC(=O)[C@H](CCCNC(=N)N)NC(=O)[C@H](CC(C)C)NC(=O)[C@H](CCCNC(=N)N)NC(=O)[C@@H]2CCCN2C1=O (Ac-DSGLCMPRLRACDPR-NH2; disulfide 5-12)		20	
CSCC[C@@H]1NC(=O)[C@@H](NC(=O)[C@H](CC(C)C)NC(=O)CNC(=O)[C@H](CO)NC(=O)[C@H](CC(=O)O)NC(C)=O)CSSC[C@@H](C(=O)N[C@@H](CC(=O)O)C(=O)N2CCC[C@H]2C(=O)N[C@@H](C)C(N)=O)NC(=O)CNC(=O)[C@H](CCCNC(=N)N)NC(=O)[C@H](CC(C)C)NC(=O)[C@H](CCCNC(=N)N)NC(=O)[C@@H]2CCCN2C1=O (Ac-DSGLCMPRLRGCDPA-NH2; disulfide 5-12)		55	
CSCC[C@@H]1NC(=O)[C@@H](NC(=O)[C@H](CC(C)C)NC(=O)CNC(=O)[C@H](CO)NC(=O)[C@H](CC(=O)O)NC(C)=O)CSSC[C@@H](C(=O)N[C@@H](CC(=O)O)C(=O)N2CCC[C@H]2C(=O)N[C@@H](CCCNC(=N)N)C(N)=O)NC(=O)CNC(=O)[C@H](CCCNC(=N)N)NC(=O)[C@H](C)NC(=O)[C@H](CCCNC(=N)N)NC(=O)[C@@H]2CCCN2C1=O (Ac-DSGLCMPRARGCDPR-NH2; disulfide 5-12)		35	
Ac-DSGLSMPRLRGSDPR-NH2		0	
CSCC[C@@H]1NC(=O)[C@@H](NC(=O)[C@H](CC(C)C)NC(=O)CNC(=O)[C@H](CO)NC(=O)[C@H](CC(=O)O)NC(C)=O)CSSC[C@@H](C(=O)N[C@@H](CC(=O)O)C(=O)N2CCC[C@H]2C(=O)N[C@@H](CCCNC(=N)N)C(N)=O)NC(=O)CNC(=O)[C@H](C)NC(=O)[C@H](CC(C)C)NC(=O)[C@H](CCCNC(=N)N)NC(=O)[C@@H]2CCCN2C1=O (Ac-DSGLCMPRLAGCDPR-NH2; disulfide 5-12)		2	
CSCC[C@@H]1NC(=O)[C@@H](NC(=O)[C@H](CC(C)C)NC(=O)CNC(=O)[C@H](CO)NC(=O)[C@H](CC(=O)O)NC(C)=O)CSSC[C@@H](C(=O)N[C@@H](CC(=O)O)C(=O)N2CCC[C@H]2C(=O)N[C@@H](CCCNC(=N)N)C(N)=O)NC(=O)CNC(=O)[C@H](CCCNC(=N)N)NC(=O)[C@H](CC(C)C)NC(=O)[C@H](C)NC(=O)[C@@H]2CCCN2C1=O (Ac-DSGLCMPALRGCDPR-NH2; disulfide 5-12)		0	
CSCC[C@@H]1NC(=O)[C@@H](NC(C)=O)CSSC[C@@H](C(N)=O)NC(=O)CNC(=O)[C@H](CCCNC(=N)N)NC(=O)[C@@H]2CCCN2C1=O (Ac-CMPRGC-NH2; disulfide 1-6)		39	
CSCC[C@@H]1NC(=O)[C@@H](NC(C)=O)C(C)(C)SSC[C@@H](C(N)=O)NC(=O)CN(C)C(=O)[C@H](CCCNC(=N)N)NC(=O)[C@H](CC(C)C)NC(=O)[C@H](CCCNC(=N)N)NC(=O)[C@@H]2CSCN2C1=O	2.9		
CSCC[C@@H]1NC(=O)[C@H](NC(C)=O)CSSC[C@@H](C(N)=O)NC(=O)CNC(=O)[C@H](CCCNC(=N)N)NC(=O)[C@H](CC(C)C)NC(=O)[C@H](CCCNC(=N)N)NC(=O)[C@@H]2CCCN2C1=O	3.03		Active
CSCC[C@@H]1NC(=O)[C@@H](NC(=O)[C@H](CC(C)C)NC(=O)CNC(=O)[C@H](CO)NC(=O)[C@H](C)NC(C)=O)CSSC[C@@H](C(=O)N[C@@H](CC(=O)O)C(=O)N2CCC[C@H]2C(=O)N[C@@H](CCCNC(=N)N)C(N)=O)NC(=O)CNC(=O)[C@H](CCCNC(=N)N)NC(=O)[C@H](CC(C)C)NC(=O)[C@H](CCCNC(=N)N)NC(=O)[C@@H]2CCCN2C1=O (Ac-ASGLCMPRLRGCDPR-NH2; disulfide 5-12)		55	

Second part, the compound after the results:

half-life [1] [h]	inhibition [2] [%]	Drug uptake (Mus musculus)	Compound
	0		Ac-DSGLAMPRLRGCDPR-NH2
1.8			CSCC[C@@H]1NC(=O)[C@H](NC(C)=O)CSSC[C@@H](C(N)=O)NC(=O)CNC(=O)[C@H](CCCNC(=N)N)NC(=O)[C@H](CC(C)C)NC(=O)[C@H](CCCNC(=N)N)NC(=O)[C@@H]2CSCN2C1=O
1.47			CSCC[C@@H]1NC(=O)[C@@H](NC(C)=O)CSSC[C@@H](C(N)=O)NC(=O)CNC(=O)[C@H](CCCNC(=N)N)NC(=O)[C@H](CC(C)C)NC(=O)[C@H](CCCNC(=N)N)NC(=O)[C@@H]2CCCN2C1=O
1.7			CSCC[C@@H]1NC(=O)[C@H](NC(C)=O)C(C)(C)SSC[C@@H](C(N)=O)NC(=O)CNC(=O)[C@H](CCCNC(=N)N)NC(=O)[C@H](CC(C)C)NC(=O)[C@H](CCCNC(=N)N)NC(=O)[C@@H]2CCCCN2C1=O
	70		CSCC[C@@H]1NC(=O)[C@@H](NC(=O)[C@H](CC(C)C)NC(=O)CNC(=O)[C@H](CO)NC(=O)[C@H](CC(=O)O)NC(C)=O)CSSC[C@@H](C(=O)N[C@@H](C)C(=O)N2CCC[C@H]2C(=O)N[C@@H](CCCNC(=N)N)C(N)=O)NC(=O)CNC(=O)[C@H](CCCNC(=N)N)NC(=O)[C@H](CC(C)C)NC(=O)[C@H](CCCNC(=N)N)NC(=O)[C@@H]2CCCN2C1=O (Ac-DSGLCMPRLRGCAPR-NH2; disulfide 5-12)
	0		CSCC[C@@H]1NC(=O)[C@@H](NC(C)=O)CSC[C@@H](C(N)=O)NC(=O)[C@H](CCCNC(=N)N)NC(=O)[C@@H]2CCCN2C1=O
2.26			CSCC[C@@H]1NC(=O)[C@H](NC(C)=O)CSSC[C@@H](C(N)=O)NC(=O)CN(C)C(=O)[C@H](CCCNC(=N)N)NC(=O)[C@H](CC(C)C)NC(=O)[C@H](CCCNC(=N)N)NC(=O)[C@@H]2CSCN2C1=O
